# Screening results deposited in PubChem by Sanford-Burnham Center for Chemical Genomics.
# CCR6 antagonist = antagonists of human CCR6 receptor. P51684. CHO-K1 CCR6 PathHunter beta-arrestin, luminescence, CCL20-stimulated. inhibition, % at 20 µM. 340,000 tested, 0.49% active. AID 493098;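 active means compounds whose inhibition of the agonist-driven luminescence signal at 20 µM reaches about 50%, limit read from the data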;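 further: cells stimulated with CCL20 at 14 nM final; plate controls were DMSO with CCL20 for no effect and DMSO without agonist for full effect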
# Target sequence (P51684 whole entry, looked up): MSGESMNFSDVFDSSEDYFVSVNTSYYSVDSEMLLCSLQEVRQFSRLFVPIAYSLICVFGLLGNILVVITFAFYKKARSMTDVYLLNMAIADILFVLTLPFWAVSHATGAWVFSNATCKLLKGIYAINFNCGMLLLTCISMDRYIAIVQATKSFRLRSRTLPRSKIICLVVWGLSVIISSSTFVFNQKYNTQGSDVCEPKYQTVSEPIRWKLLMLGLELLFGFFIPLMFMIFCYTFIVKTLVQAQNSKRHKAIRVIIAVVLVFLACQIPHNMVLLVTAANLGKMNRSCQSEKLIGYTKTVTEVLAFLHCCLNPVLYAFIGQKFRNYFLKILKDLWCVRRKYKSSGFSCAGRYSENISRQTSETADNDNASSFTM
# EBI2 antag = EBI2 (human) antagonism; inhibition, % at 5 µM; EBI2 beta-arrestin recruitment, luminescence, 7a,25-OHC stimulated; 360,000 tested, 0.81% active; in the data active means inhibition above about 38%;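 further: enzyme fragment complementation signal reports receptor beta-arrestin coupling in cells; 0% = agonist plus DMSO wells and 100% = wells without agonist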
# APJ antagonist = antagonists of human APJ apelin receptor. CHO-K1 APJ beta-arrestin complementation, luminescence. inhibition, % at 20 µM. 330,000 tested, 0.32% active;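 active means inhibition above about 40% at 20 µM, limit read from the data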;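 further: cells challenged with 10 nM apelin-13 agonist together with compound; plate controls were apelin-13 plus DMSO wells for no effect and DMSO wells lacking apelin-13 for full effect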
# CXCR6 block = CXCR6 (human) receptor inhibition; CHO-K1 PathHunter CXCR6 beta-arrestin, luminescence; inhibition, % at 20 µM; 360,000 tested, 0.36% active; AID 602244; in the data active means inhibition above about 34%, passing the limit was not always enough;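 further: antagonist mode with CXCL16 agonist at 10 nM final; 0% = 10 nM CXCL16 with DMSO and 100% = unstimulated wells without agonist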
# APJ ag = activates the human apelin receptor APJ | P35414 | CHO-K1 APJ PathHunter beta-arrestin, luminescence; 0% DMSO wells, 100% apelin | activation, % at 20 µM | 330,000 tested, 0.11% active;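 active means activation more than six SD over the plate average, tested at 20 µM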;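 further: 0% = DMSO alone and 100% = apelin-13 at 10 nM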
#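 Assay system – PathHunter CHO-K1 APJ (AGTRL-1) beta-arrestin reporter cells · Compound – one dose, 20 µM compound, 1% DMSO · Timing – compound 90 min 25 °C, reagent 1 h · Measured by – luminescence from split beta-galactosidase complementation, Galacton Star/Emerald II substrate · Measure – beta-arrestin recruitment to APJ as agonist activity, luminescent signal · Benchmarks – DMSO vs Apelin-13 10 nM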
# EBI2 conf = confirmation of human EBI2 receptor antagonists | shares compounds with EBI2 antag | EBI2 beta-arrestin luminescence, 7a,25-OHC antagonism | inhibition, % at 5 µM | 2,400 tested, 29% active | AID 651997;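 active means inhibition of at least 50%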
# EBI2 ag = EBI2 agonism counter-screen | shares compounds with EBI2 antag | EBI2-expressing cells, agonist mode, luminescence, 60 min; 0% vehicle, 100% 7α,25-dihydroxycholesterol control | activation, % at 5 µM | 2,400 tested, under 10 active | AID 652000;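 active means activation of at least 50%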
# bGal counter = inhibits E. coli beta-galactosidase, counter-screen for EBI2 antagonists; shares compounds with EBI2 antag; purified beta-galactosidase, luminescent Galacton Star, 15 min; inhibition, % at 5 µM; 2,400 tested, 1% active;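 active means replicate-average signal at least 3 plate SD below neutral wells, shown as high inhibition, flagging enzyme-inhibiting false positives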;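 further: 0% = DMSO wells with enzyme and 100% = wells lacking enzyme; higher means stronger loss of beta-gal luminescence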
# Active calls of the source: *; · = no result given. Sampled rows, rich in hits. Any-hit rate of the full collection: about 1.5%.
SMILES,CCR6 antagonist,EBI2 antag,APJ antagonist,CXCR6 block,APJ ag,EBI2 conf,EBI2 ag,bGal counter
O=C(/C=C/c1ccc(Cl)c(Cl)c1)N1CCOCC1,2,57*,22,-2,4,55*,-1,-20
CCN(CC(=O)NCc1ccc(Cl)cc1)C(=O)/C=C/c1ccc(C#N)cc1,10,51*,9,-2,0,34,0,7
CCN1CCN(c2ccc(S(=O)(=O)N3CCOCC3)cc2NC(=O)/C=C/c2ccc(C)cc2)CC1,17,94*,16,10,-5,91*,1,4
C=CCNc1nc(NCCOc2ccccc2Cl)c2sc(-c3ccccc3)cc2n1,·,42*,·,12,·,31,-2,-7
CC(C)(C)OC(=O)C[C@H]1C/C=C\C[C@H](CC(=O)N(CCO)Cc2ccccc2)C(=O)N[C@H](C(C)(C)C)COC1=O,-5,-3,6,-6,0,·,·,·
COc1ccccc1N1CCN(C(=O)c2cc3cc(F)ccc3[nH]2)CC1,0,87*,11,-6,-2,58*,2,4
CCN(CC)CCN1C(=O)C2C(C(=O)Nc3cccc(C)c3)C3C=CC2(O3)C1C(=O)NC1CCCC(C)C1C (configuration not stated),1,3,7,3,-1,·,·,·
COc1cccc(/C=N/NC(=O)c2ccc(OCc3cccc(Br)c3)cc2)c1,-9,24,-8,-2,3,·,·,·
Cc1cc(OCC(=O)N(C)Cc2ccccc2)ccc1Cl,20,83*,2,3,-2,72*,1,6
COc1ccc(/C=C2\SC(=Nc3ccccc3OC)NC2=O)cc1,10,1,10,9,-5,·,·,·
Cc1onc(-c2ccccc2Cl)c1C(=O)NCc1nc(-c2ccc(C(F)(F)F)cc2)no1,8,12,-10,3,-2,·,·,·
C[C@@H]1CCCCO[C@H](CN(C)Cc2ccc(C(=O)O)cc2)[C@H](C)CN([C@@H](C)CO)C(=O)c2cc(NC(=O)Nc3ccc(C(F)(F)F)cc3)ccc2O1,·,-9,·,-1,·,·,·,·
CCCN(CCC)Cc1cc(=O)oc2cc(OC)ccc12,·,5,·,-6,·,·,·,·
COc1cc2nc(C3CCC3)nc(N3CCN(c4ccccc4OC)CC3)c2cc1OC,14,46*,-7,9,3,36,2,-6
COc1ccc(-c2csc(NC(=S)NC(=O)c3ccccc3)n2)cc1Br,12,7,23,8,-7,·,·,·
CC(=O)N1CCN(Cc2nc3cc(NC(=O)c4cccc(Br)c4)ccc3n2C)CC1,-2,-4,-49,-11,3,·,·,·
O=C1NC[C@H](Cc2ccccc2)N(C[C@@H]2CCCN2C[C@H](Cc2ccccc2)N2C[C@H](Cc3ccc(O)cc3)N(CCc3ccccc3)C(=O)C2=O)C1=O,·,-8,·,-2,·,·,·,·
C[C@@]12C(C[C@H](O)[C@@]34C[C@@H](CCC13)[C@@H](CO)C4=O)[C@](C)(C(=O)O)CC[C@@H]2O (some centres not stated),·,-8,·,-6,·,·,·,·
Cc1ccc(/C=C2\CCC(C3CCCC3)C2=O)cc1 (configuration not stated),13,3,-11,-4,-1,·,·,·
COc1ccccc1N1CCN(C(=O)c2cc(-c3cccs3)on2)CC1,-2,67*,-12,-4,-2,52*,3,11
O=C1CCCC2=C1C1(CCCCC1)N=C(Nc1nc3ccccc3o1)N2,-26,47*,16,2,4,40,-2,-21
CSC(=Nc1ccccc1)C(C#N)c1nc2ccccc2[nH]1 (configuration not stated),36,57*,11,8,-3,47,-2,-11
COc1cccc(C(=O)c2c(-c3ccccc3)ncc3cc(OC)c(OC)cc23)c1,27,85*,·,3,·,56*,0,-14
Cc1nc(N2CCCCC2)c2c(C)c(C(=O)Nc3cccc(C(F)(F)F)c3)sc2n1,-33,53*,-1,-12,4,25,2,6
COc1ccc(-c2nnc(SCc3nnc(-c4ccc(Cl)cc4)o3)n2-c2ccccc2)cc1,15,74*,-2,0,-1,44,-1,-13
Cc1cc(C)nc(SC2=CS(=O)(=O)c3ccccc32)n1,13,-54,-11,9,-4,·,·,·
CC(Sc1nnnn1C)C(=O)Nc1cc(S(=O)(=O)N2CCCCC2)ccc1Cl (configuration not stated),4,-19,6,16,0,·,·,·
